The source made the active and inactive calls. The calls are words filed in the database; no cut-off is given here.
tested on: KB-CV60; assay: Reversal of multidrug resistance in human KB-CV60 cells after 72 hrs by MTT assay; format: functional, cell-based
Procedure, shortened: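 KB-CV60 MDR line (selected from KB-3-1, kept in 1 µg/mL cepharanthine and 60 ng/mL vincristine), RPMI 1640 with 10% newborn calf serum; 10 000 cells/well, 24 h preincubation at 37 °C, 5% CO2; anticancer agent plus sample for 48 h; MTT 3 h, formazan in DMSO, A540 gives % growth inhibition.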

| Structure (SMILES) | Activity |
| --- | --- |
| CC(=O)OCC1=C/[C@@H]2OC(=O)[C@H](C)[C@@]2(O)[C@@H](OC(C)=O)[C@H]2[C@]3(C)O[C@@H]3C[C@H](OC(C)=O)[C@]2(C)[C@@H](OC(C)=O)\C=C\1 | inactive |
| C=C1[C@H](Cl)[C@@H]2OC(=O)[C@H](C)[C@]23O[C@@]1(O)C[C@H](OC(C)=O)[C@]1(C)[C@H]([C@@H](C)[C@H](OC(=O)c2ccccc2)C[C@@H]1OC(C)=O)[C@@H]3OC(C)=O | Active |
| CCC(=O)O[C@@H]1C[C@H](OC(C)=O)[C@]2(C)[C@H](OC(C)=O)/C=C\C(CCl)=C/[C@@H]3OC(=O)[C@H](C)[C@@]3(O)[C@@H](OC(C)=O)[C@H]2[C@]1(C)O | inactive |
| C=C1/C=C/[C@H](OC(C)=O)[C@@]2(C)[C@@H](OC(C)=O)C[C@H]3O[C@@]3(C)[C@@H]2[C@H](OC(C)=O)[C@]2(O)[C@@H](C)C(=O)O[C@H]2[C@H]1Cl | inactive |

tested on: KB-C2; assay: Reversal of multidrug resistance in human KB-C2 cells after 72 hrs by MTT assay; format: functional, cell-based
Procedure, shortened: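 KB-C2 MDR line (selected from KB-3-1, kept in 2 µg/mL colchicine), RPMI 1640 with 10% newborn calf serum; 10 000 cells/well, 24 h preincubation at 37 °C, 5% CO2; colchicine plus sample added for 48 h; MTT 3 h, formazan in DMSO, absorbance 540 nm gives % growth inhibition; cytotoxicity checked in parental KB-3-1.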

| Structure (SMILES) | Activity |
| --- | --- |
| CC(=O)OCC1=C/[C@@H]2OC(=O)[C@H](C)[C@@]2(O)[C@@H](OC(C)=O)[C@H]2[C@]3(C)O[C@@H]3C[C@H](OC(C)=O)[C@]2(C)[C@@H](OC(C)=O)\C=C\1 | inactive |
| C=C1[C@H](Cl)[C@@H]2OC(=O)[C@H](C)[C@]23O[C@@]1(O)C[C@H](OC(C)=O)[C@]1(C)[C@H]([C@@H](C)[C@H](OC(=O)c2ccccc2)C[C@@H]1OC(C)=O)[C@@H]3OC(C)=O | Active |
| CCC(=O)O[C@@H]1C[C@H](OC(C)=O)[C@]2(C)[C@H](OC(C)=O)/C=C\C(CCl)=C/[C@@H]3OC(=O)[C@H](C)[C@@]3(O)[C@@H](OC(C)=O)[C@H]2[C@]1(C)O | inactive |
| C=C1/C=C/[C@H](OC(C)=O)[C@@]2(C)[C@@H](OC(C)=O)C[C@H]3O[C@@]3(C)[C@@H]2[C@H](OC(C)=O)[C@]2(O)[C@@H](C)C(=O)O[C@H]2[C@H]1Cl | inactive |

tested on: NBT2; assay: Induction of multinuclei formation in rat NBT2 cells assessed as inhibition of cytokinesis at 0.5 to 2 ug/mL after 72 hrs; format: functional, cell-based
Procedure, shortened: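 Rat bladder epithelial NBT-II cells in modified Eagle's medium with 10% heat-inactivated FBS, streptomycin, amphotericin B and glutamic acid; exposed to graded briarane concentrations at 37 °C for 72 h; multinucleation scored by microscopy at 48 and 72 h.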

| Structure (SMILES) | Activity |
| --- | --- |
| C=C1/C=C\[C@@H](OC(C)=O)[C@@]2(C)C=C[C@@H](OC(C)=O)[C@](O)(COC(C)=O)[C@@H]2[C@H](OC(C)=O)[C@]2(O)[C@@H](C)C(=O)O[C@H]2[C@H]1Cl | Active |
| C=C1CC[C@@H](OC(C)=O)[C@@]2(C)[C@@H](OC(C)=O)CC[C@@]3(CO3)[C@@H]2[C@H](OC(C)=O)[C@]2(O)[C@@H](C)C(=O)O[C@H]2[C@H]1Cl | Active |

Reference: ChEMBL document CHEMBL1148203, “Briarane diterpenes from two species of octocorals, Ellisella sp. and Pteroeides sp” (J Nat Prod, 2004)
